{"source": "paper PMC2943143", "about": "(Biochemical pharmacology, 2010)", "key": {"Neutral endopeptidase": {"target": "Neutral endopeptidase", "conditions": "read-out: IC50, Neutral endopeptidase; cited from earlier work"}, "rice pol λ": {"target": "rice pol λ (Oryza sativa subsp. japonica, UniProt Q67VC8)", "assay": "Pol assay, rice pol λ", "type": "biochemical", "conditions": "supplemental Fig. S1A", "how_it_was_run": "(§1)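 Test compound was dissolved in DMSO and sonicated 30 s. It was preincubated with enzyme (0.05 unit final) in 50 mM Tris-HCl pH 7.5, 1 mM DTT, 50% glycerol and 0.1 mM EDTA at 0 °C for 10 min. This was added to each enzyme's standard reaction mix with poly(dA)/oligo(dT)18 (A/T = 2/1) template-primer and dTTP substrate, then incubated at 37 °C for 60 min. Activity is given as % of inhibitor-free control.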"}, "human pol κ": {"target": "T1, human pol κ (Homo sapiens, UniProt Q9UBT6)", "T1 sequence (Q9UBT6 1-560 limits assumed)": "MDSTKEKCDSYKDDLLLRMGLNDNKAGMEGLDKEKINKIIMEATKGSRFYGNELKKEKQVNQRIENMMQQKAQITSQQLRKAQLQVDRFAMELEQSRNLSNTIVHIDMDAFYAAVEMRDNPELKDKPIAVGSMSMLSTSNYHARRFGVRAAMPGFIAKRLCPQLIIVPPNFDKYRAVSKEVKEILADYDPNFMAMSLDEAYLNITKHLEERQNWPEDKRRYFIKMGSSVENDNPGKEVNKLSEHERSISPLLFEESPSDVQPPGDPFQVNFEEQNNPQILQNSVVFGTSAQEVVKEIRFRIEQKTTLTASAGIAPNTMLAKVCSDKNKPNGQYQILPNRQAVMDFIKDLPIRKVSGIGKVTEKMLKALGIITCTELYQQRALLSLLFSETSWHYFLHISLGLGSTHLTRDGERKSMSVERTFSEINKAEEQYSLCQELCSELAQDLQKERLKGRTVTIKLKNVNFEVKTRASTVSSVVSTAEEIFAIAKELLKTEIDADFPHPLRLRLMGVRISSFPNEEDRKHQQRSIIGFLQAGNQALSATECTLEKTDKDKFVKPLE", "assay": "Pol assay, pol κ", "type": "biochemical", "conditions": "for Ki: pol κ", "how_it_was_run": "as §1"}, "[1]": {"target": "human pol λ (full-length, residues 1–575) (Homo sapiens, UniProt Q9UGP5)", "sequence (Q9UGP5 whole entry, the tested form may be a part)": "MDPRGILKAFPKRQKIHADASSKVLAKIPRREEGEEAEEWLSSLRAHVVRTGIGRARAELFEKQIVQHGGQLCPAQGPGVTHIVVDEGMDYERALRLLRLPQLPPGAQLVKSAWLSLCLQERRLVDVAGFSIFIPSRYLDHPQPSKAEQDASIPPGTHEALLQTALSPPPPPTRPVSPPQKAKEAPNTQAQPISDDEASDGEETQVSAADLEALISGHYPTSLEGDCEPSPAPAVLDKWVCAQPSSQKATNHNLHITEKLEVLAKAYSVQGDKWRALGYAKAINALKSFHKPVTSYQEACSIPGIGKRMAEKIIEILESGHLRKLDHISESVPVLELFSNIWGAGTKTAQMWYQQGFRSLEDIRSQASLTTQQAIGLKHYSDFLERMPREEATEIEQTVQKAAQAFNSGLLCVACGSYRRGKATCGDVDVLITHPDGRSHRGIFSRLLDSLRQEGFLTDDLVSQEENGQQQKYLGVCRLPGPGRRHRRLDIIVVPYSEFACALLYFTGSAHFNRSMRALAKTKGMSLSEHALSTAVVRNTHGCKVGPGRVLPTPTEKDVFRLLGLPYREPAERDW", "assay": "Pol assay, full-length human pol λ", "type": "biochemical", "conditions": "100 and 1,000 nM PGG, Fig. 1C", "how_it_was_run": "as §1"}, "[2]": {"target": "HIV-1 reverse transcriptase (Human immunodeficiency virus type 1 group M subtype B, UniProt P04585)", "assay": "HIV-1 reverse transcriptase assay", "type": "biochemical, Human immunodeficiency virus type-1 (HIV-1)", "conditions": "highest tested concentration 1 μM, supplemental Fig. S1B", "how_it_was_run": "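Recombinant HIV-1 reverse transcriptase used poly(rA)/oligo(dT)18 (A/T = 2/1) template-primer and dTTP substrate. Enzyme (0.05 unit) was preincubated with test compound in sonicated DMSO at 0 °C for 10 min in Tris-HCl pH 7.5/DTT/glycerol/EDTA buffer. Reaction ran at 37 °C for 60 min. Activity is given as % of control.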"}, "[3]": {"system": "calf thymus double-stranded DNA (dsDNA)", "assay": "Thermal transition of DNA", "type": "binding", "conditions": "15 μM compound, calf thymus dsDNA 6 μg/ml, pH 7.0", "how_it_was_run": "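Calf thymus dsDNA (6 μg/ml) in 0.1 M sodium phosphate pH 7.0 with 1% DMSO was tested with or without test compound, with ethidium bromide as intercalator control. Samples were equilibrated at 78 °C for 10 min, then raised 1 °C every 2 min. Absorbance was recorded on a spectrophotometer with a thermoelectric cell holder, and compound-only absorbance was subtracted to give Tm.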"}, "[4]": {"target": "Angiotensin converting enzyme", "conditions": "read-out: IC50, Angiotensin converting enzyme; cited from earlier work"}, "[5]": {"system": "mouse Lewis lung cancer allografts", "conditions": "dose-dependent in the range of 4 and 20 mg/kg, syngenic mice; cited from earlier work"}, "human pol δ": {"target": "human pol δ (Homo sapiens, UniProt P28340)", "sequence (P28340 whole entry)": "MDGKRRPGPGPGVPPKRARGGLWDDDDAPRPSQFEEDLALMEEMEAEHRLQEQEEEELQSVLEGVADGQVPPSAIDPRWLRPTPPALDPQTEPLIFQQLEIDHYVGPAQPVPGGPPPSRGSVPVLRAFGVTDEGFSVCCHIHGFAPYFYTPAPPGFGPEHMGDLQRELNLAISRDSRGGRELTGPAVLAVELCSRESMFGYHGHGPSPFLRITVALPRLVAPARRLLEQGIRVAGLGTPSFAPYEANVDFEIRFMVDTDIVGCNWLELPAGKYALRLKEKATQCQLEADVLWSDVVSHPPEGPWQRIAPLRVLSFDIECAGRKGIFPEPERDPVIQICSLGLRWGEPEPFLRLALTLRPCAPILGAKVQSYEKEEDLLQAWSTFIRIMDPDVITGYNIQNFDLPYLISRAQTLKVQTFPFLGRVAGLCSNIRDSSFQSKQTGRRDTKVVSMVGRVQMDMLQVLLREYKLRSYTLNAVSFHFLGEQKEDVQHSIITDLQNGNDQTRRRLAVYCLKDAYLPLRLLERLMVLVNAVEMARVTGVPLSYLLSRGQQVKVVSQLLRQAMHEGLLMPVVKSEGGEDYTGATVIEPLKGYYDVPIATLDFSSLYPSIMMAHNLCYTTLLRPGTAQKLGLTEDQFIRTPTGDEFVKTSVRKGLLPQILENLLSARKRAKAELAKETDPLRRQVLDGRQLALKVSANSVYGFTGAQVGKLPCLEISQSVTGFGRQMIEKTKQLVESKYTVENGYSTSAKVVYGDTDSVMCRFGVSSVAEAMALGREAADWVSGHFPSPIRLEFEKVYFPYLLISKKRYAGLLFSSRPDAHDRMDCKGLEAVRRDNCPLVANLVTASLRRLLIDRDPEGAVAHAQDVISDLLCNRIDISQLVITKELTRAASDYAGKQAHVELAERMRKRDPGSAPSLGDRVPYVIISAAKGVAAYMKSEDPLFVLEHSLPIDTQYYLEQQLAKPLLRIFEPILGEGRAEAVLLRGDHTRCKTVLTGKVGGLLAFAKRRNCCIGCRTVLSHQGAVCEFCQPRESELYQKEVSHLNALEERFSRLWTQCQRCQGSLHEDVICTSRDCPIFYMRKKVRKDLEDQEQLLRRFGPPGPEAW", "assay": "Pol assay, human pol δ", "type": "biochemical", "how_it_was_run": "as §1"}, "del-2 pol λ (245–575)": {"target": "del-2 pol λ (245–575) (Homo sapiens, UniProt Q9UGP5)", "sequence (Q9UGP5 245-575)": "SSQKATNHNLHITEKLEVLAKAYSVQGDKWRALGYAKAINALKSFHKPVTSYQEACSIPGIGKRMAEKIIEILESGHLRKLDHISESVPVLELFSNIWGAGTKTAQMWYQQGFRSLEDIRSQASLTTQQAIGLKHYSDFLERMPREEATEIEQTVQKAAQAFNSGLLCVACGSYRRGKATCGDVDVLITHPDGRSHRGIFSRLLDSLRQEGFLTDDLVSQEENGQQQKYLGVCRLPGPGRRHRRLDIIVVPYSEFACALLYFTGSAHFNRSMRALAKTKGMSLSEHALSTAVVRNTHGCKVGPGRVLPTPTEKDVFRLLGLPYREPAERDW", "assay": "Pol assay, del-2 pol λ mutant", "type": "biochemical", "how_it_was_run": "as §1"}, "[6]": {"target": "mouse IMP dehydrogenase (type II) (Mus musculus, UniProt P24547)", "sequence (P24547 whole entry)": "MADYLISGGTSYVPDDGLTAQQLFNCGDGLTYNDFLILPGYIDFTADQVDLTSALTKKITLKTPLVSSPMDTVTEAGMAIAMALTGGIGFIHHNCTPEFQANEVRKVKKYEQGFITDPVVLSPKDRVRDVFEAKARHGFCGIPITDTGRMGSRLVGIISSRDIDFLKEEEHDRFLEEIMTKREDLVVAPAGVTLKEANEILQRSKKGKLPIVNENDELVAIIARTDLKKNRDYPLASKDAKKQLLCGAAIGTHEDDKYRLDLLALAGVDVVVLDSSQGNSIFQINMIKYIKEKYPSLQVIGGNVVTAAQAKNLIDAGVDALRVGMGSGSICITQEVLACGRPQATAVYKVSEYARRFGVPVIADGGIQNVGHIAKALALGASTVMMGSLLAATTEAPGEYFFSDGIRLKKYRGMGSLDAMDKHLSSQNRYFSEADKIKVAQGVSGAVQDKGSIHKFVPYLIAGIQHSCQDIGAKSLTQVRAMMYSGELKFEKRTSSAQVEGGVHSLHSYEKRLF", "assay": "IMP dehydrogenase assay", "type": "biochemical", "conditions": "highest tested concentration 1 μM, supplemental Fig. S1B"}, "HCV NS3 protease": {"system": "HCV NS3 protease", "conditions": "read-out: IC50, HCV NS3 protease; cited from earlier work"}, "Taq pol": {"target": "Taq pol (Thermus aquaticus, UniProt P19821)", "sequence (P19821 whole entry)": "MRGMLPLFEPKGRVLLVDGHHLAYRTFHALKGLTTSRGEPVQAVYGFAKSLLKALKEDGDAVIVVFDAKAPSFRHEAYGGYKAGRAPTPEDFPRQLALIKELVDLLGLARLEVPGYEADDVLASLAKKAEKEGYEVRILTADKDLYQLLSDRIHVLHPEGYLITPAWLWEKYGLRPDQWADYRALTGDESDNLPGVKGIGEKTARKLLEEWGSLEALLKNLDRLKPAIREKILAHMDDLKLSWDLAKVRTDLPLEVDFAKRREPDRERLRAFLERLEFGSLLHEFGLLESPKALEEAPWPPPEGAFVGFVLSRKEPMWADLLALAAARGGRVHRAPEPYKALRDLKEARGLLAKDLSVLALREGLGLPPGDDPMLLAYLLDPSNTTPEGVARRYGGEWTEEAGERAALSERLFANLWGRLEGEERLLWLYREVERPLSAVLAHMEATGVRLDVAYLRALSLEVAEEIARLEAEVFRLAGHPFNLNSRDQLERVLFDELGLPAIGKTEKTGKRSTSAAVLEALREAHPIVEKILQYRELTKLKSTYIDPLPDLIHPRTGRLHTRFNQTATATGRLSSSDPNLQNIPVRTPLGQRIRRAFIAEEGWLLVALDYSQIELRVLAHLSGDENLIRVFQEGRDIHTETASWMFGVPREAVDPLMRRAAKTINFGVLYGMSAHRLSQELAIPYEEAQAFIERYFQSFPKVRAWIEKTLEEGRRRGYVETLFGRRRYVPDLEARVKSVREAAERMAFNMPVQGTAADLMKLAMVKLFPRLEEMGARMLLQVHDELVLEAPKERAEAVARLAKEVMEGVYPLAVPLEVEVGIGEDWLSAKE", "assay": "Pol assay, Taq pol", "type": "biochemical", "conditions": "supplemental Fig. S1A", "how_it_was_run": "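Taq polymerase used poly(dA)/oligo(dT)18 (A/T = 2/1) template-primer and dTTP substrate. Test compound in sonicated DMSO was preincubated with enzyme (0.05 unit final) in 50 mM Tris-HCl pH 7.5, 1 mM DTT, 50% glycerol and 0.1 mM EDTA at 0 °C for 10 min. The mixture was then added to standard reaction mix and incubated at 74 °C for 60 min. Activity is given as % of untreated control.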"}, "human pol η": {"target": "human pol η (Homo sapiens, UniProt Q9Y253)", "sequence (Q9Y253 whole entry)": "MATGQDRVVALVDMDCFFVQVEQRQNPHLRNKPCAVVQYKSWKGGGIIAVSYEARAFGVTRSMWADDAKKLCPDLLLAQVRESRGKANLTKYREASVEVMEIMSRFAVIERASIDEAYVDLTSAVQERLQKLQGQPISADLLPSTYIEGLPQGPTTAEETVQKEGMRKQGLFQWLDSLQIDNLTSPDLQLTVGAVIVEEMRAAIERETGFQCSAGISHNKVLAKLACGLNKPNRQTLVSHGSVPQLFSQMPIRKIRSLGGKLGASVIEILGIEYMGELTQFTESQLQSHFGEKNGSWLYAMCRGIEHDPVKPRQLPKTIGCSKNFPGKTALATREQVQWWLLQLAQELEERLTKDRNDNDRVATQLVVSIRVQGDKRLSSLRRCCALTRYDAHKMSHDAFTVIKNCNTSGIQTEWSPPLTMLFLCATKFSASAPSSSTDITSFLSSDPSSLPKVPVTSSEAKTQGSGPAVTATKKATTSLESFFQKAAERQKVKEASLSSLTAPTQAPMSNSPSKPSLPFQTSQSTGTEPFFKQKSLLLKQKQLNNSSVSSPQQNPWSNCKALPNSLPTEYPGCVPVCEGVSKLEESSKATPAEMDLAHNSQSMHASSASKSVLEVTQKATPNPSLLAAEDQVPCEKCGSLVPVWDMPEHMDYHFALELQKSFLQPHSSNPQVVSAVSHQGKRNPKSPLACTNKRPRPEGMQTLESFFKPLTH", "assay": "Pol assay, human pol η", "type": "biochemical", "how_it_was_run": "as §1"}, "del-1 pol λ (133–575)": {"target": "del-1 pol λ (133–575) (Homo sapiens, UniProt Q9UGP5)", "sequence (Q9UGP5 133-575)": "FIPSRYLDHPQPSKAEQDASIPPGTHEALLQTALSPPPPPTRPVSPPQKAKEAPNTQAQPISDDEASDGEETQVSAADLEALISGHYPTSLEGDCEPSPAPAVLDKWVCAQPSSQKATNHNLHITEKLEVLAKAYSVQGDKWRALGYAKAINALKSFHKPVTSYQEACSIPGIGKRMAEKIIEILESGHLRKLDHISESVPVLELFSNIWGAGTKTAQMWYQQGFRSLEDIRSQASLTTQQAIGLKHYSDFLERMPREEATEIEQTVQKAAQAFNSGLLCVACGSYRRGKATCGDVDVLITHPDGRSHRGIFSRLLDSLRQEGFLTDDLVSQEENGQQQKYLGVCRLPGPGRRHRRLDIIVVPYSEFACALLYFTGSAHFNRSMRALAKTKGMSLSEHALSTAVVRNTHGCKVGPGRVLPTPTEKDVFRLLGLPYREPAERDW", "assay": "Pol assay, del-1 pol λ mutant", "type": "biochemical", "conditions": "dose-response, Fig. 4B", "how_it_was_run": "as §1"}, "[7]": {"system": "rat liver microsomal 5 α-reductase", "conditions": "cited from earlier work"}, "bovine DNase I": {"target": "bovine DNase I (Bos taurus, UniProt P00639)", "sequence (P00639 23-282)": "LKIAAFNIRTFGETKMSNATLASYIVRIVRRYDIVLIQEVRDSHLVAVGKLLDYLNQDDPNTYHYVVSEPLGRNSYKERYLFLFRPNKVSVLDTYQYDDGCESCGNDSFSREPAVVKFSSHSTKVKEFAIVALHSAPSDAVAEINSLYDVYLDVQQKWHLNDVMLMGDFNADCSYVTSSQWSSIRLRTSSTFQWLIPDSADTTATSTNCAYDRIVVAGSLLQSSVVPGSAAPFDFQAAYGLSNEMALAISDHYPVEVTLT", "assay": "DNase I assay", "type": "biochemical", "conditions": "highest tested concentration 1 μM, supplemental Fig. S1B", "how_it_was_run": "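Topoisomerases I and II were purified from human placenta, and DNase I came from bovine pancreas. Each activity was measured in a standard assay following the supplier's specifications.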"}}, "note": "Several values for one entry are separate records, joined by “and”; a condition that tells them apart may be missing. Identical values can stand only once. Entries after “also recorded” stand apart in the source; their conditions may differ.", "data": [{"smiles": "O=C(OC[C@H]1O[C@@H](OC(=O)c2cc(O)c(O)c(O)c2)[C@H](OC(=O)c2cc(O)c(O)c(O)c2)[C@@H](OC(=O)c2cc(O)c(O)c(O)c2)[C@@H]1OC(=O)c1cc(O)c(O)c(O)c1)c1cc(O)c(O)c(O)c1", "note": "[PGG, 1,2,3,4,6-penta-O-galloyl-β-D-glucose]", "values": [{"measurement": "IC50", "setting": "Neutral endopeptidase", "result": 12.5, "unit": "µM"}, {"measurement": "effect on rice pol λ activity", "setting": "rice pol λ", "result": "not influenced"}, {"measurement": "IC50", "setting": "human pol κ", "result": 0.03, "unit": "µM"}, {"measurement": "Mode of Inhibition, pol κ, DNA template-primer", "setting": "human pol κ", "result": "Non-competitive for DNA template-primer"}, {"measurement": "Mode of Inhibition, pol κ, dNTP", "setting": "human pol κ", "result": "Non-competitive for dNTP"}, {"measurement": "effect on pol κ activity", "setting": "human pol κ; 100 and 1,000 nM PGG, Fig. 1C", "result": "significantly inhibit"}, {"measurement": "Ki", "setting": "human pol κ; with respect to DNA template-primer", "result": 0.0093, "unit": "µM"}, {"measurement": "Ki", "setting": "human pol κ; with respect to dNTP", "result": 0.0151, "unit": "µM"}, {"measurement": "effect of 0.05% NP-40 on the inhibitory effect on pol κ", "setting": "human pol κ; PGG 10 and 100 nM, supplemental Table S1", "result": "not reversed"}, {"measurement": "effect of poly(rC) or BSA on the inhibitory effect on pol κ", "setting": "human pol κ; poly(rC) 50 μM, BSA 200 μg/ml", "result": "neither poly(rC) nor BSA influenced"}, {"measurement": "effect on pol λ activity", "setting": "[1]", "result": "not affected; also recorded: not sensitive"}, {"measurement": "effect on HIV-1 reverse transcriptase activity", "setting": "[2]", "result": "did not suppress"}, {"measurement": "effect on melting temperature (Tm) / thermal transition of dsDNA", "setting": "[3]", "result": "no effect"}, {"measurement": "IC50", "setting": "[4]", "result": 73.1, "unit": "µM"}, {"measurement": "in vivo growth of Lewis lung cancer allografts", "setting": "[5]", "result": "suppresses"}, {"measurement": "effect on pol δ activity", "setting": "human pol δ; 100 and 1,000 nM PGG, Fig. 1C", "result": "significantly inhibit"}, {"measurement": "IC50", "setting": "human pol δ; IC50, pol δ, range stated for replicative pols (α, δ and ε) together", "result": "< 0.1 µM and 0.013 to 0.066 µM"}, {"measurement": "IC50", "setting": "del-2 pol λ (245–575)", "result": 0.117, "unit": "µM"}, {"measurement": "effect on mouse IMP dehydrogenase (type II) activity", "setting": "[6]", "result": "did not suppress"}, {"measurement": "IC50", "setting": "HCV NS3 protease", "result": 1.6, "unit": "µM"}, {"measurement": "effect on Taq pol activity", "setting": "Taq pol", "result": "not influenced"}, {"measurement": "IC50", "setting": "human pol η", "result": "0.03 to 0.045", "unit": "µM"}, {"measurement": "effect on pol η activity", "setting": "human pol η; 100 and 1,000 nM PGG, Fig. 1C", "result": "significantly inhibit"}, {"measurement": "inhibition of del-1 pol λ activity", "setting": "del-1 pol λ (133–575)", "result": "dose-dependently inhibited"}, {"measurement": "Mode of Inhibition, 5-alpha-Reductase, NADPH", "setting": "[7]", "result": "competitive inhibitor; also recorded: Competitive for NADPH"}, {"measurement": "Mode of Inhibition, 5-alpha-Reductase, testosterone", "setting": "[7]", "result": "non-competitive inhibitor; also recorded: Non-competitive for testosterone"}, {"measurement": "IC50", "setting": "[7]; read-out: IC50, 5-alpha-Reductase", "result": 7.8, "unit": "µM"}, {"measurement": "Ki", "setting": "[7]; read-out: Ki, 5-alpha-Reductase, NADPH, competitive for NADPH", "result": 0.48, "unit": "µM"}, {"measurement": "effect on bovine DNase I activity", "setting": "bovine DNase I", "result": "did not suppress"}]}]}
